# Assay results published in ChEMBL document CHEMBL3822375, “Preclinical Characterization of 3β-(N-Acetyl l-cysteine methyl ester)-2aβ,3-dihydrogaliellalactone (GPA512), a Prodrug of a Direct STAT3 Inhibitor for the Treatment of Prostate Cancer” (J Med Chem, 2016).
# Active and inactive are the calls of the source. The rule behind the calls is not given here.
# Assays:
# Mus musculus [1] = assay: Toxicity in CD1 mouse assessed as effect on histopathological parameters at 40 to 400 mg/kg, administered as single dose through oral gavage; assay type: organism-based; conditions: in vivo
# Outline: (§1)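 Male CD1 mice, 7 weeks old, 5 per group, given one oral gavage dose of 40, 200 or 400 mg/kg in 50 mM citrate buffer, pH 4.0, 5% DMSO, alongside a vehicle control group. Clinical signs, clinical pathology and histopathology were assessed, with the study ending on day 8.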
# Mus musculus [2] = assay: Toxicity in CD1 mouse assessed as effect on clinical signs at 40 to 400 mg/kg, administered as single dose through oral gavage; assay type: organism-based; conditions: in vivo; outline: as §1
# Mus musculus [3] = assay: Tmax in mouse plasma assessed as galiellalactone level at 40 mg/kg, po by LC-MS/MS analysis; assay type: ADME, organism-based; conditions: in vivo
# DU-145 [4] = assay: Antitumor activity against human DU145 cells xenografted in NMRI mouse assessed as reduction of tumor growth rate at 40 mg/kg, po administered 5 times per week for 4 weeks measured on day 26 and day 29 relative to vehicle-treated control; assay type: functional, organism-based
# Outline: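 NMRI-nude male mice given 1.5 million DU145 cells s.c. in the flank. After four weeks, split into two groups of ten. Oral gavage with compound at 40 mg/kg or vehicle (50 mM citrate pH 4.0, 2% DMSO), daily five times per week for four weeks. Caliper measurement twice weekly; volume = width × length × height × 0.52.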
# Mus musculus [5] = assay: AUC (0 to t) in mouse plasma assessed as galiellalactone level at 100 mg/kg, po by LC-MS/MS analysis; assay type: ADME, organism-based; conditions: in vivo
# Outline: (§2)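 Single dose to mice; oral, iv or ip as listed, in 5% DMSO/50 mM citrate buffer pH 4.0 (dosing solutions 0.5, 2 or 5 mg/mL). Oral dosing at 20 mL/kg. Terminal blood under barbiturate anaesthesia at eight time-points to 8 h, n=3 mice per time-point, EDTA plasma. Acetonitrile precipitation with internal standard, LC-MS/MS against plasma calibration lines. Non-compartmental analysis on mean data, trapezoidal AUC.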
# Mus musculus [6] = assay: Apparent half life in mouse plasma assessed as galiellalactone level at 100 mg/kg, po by LC-MS/MS analysis; assay type: ADME, organism-based; conditions: in vivo; outline: as §2
# Mus musculus [7] = assay: AUC (0 to infinity) in mouse plasma assessed as galiellalactone level at 100 mg/kg, po by LC-MS/MS analysis; assay type: ADME, organism-based; design: dose 100 mg/kg, time infinity, route oral; conditions: in vivo; outline: as §2
# Mus musculus [8] = assay: Toxicity in CD1 mouse assessed as change in body weight at 40 mg/kg, administered as single dose through oral gavage measured on day 4 (reference value: 34.68 +/- 4.71 g); assay type: organism-based; conditions: in vivo
# Mus musculus [9] = assay: Toxicity in CD1 mouse assessed as effect on clinical pathological parameters at 40 to 400 mg/kg, administered as single dose through oral gavage; assay type: organism-based; conditions: in vivo; outline: as §1
# Mus musculus [10] = assay: AUC (0 to t) in mouse plasma assessed as galiellalactone level at 40 mg/kg, po by LC-MS/MS analysis; assay type: ADME, organism-based; conditions: in vivo; outline: as §2
# Mus musculus [11] = assay: Toxicity in CD1 mouse assessed as change in body weight at 40 mg/kg, administered as single dose through oral gavage measured on day 1 (reference value: 33.5 +/- 4.34 g); assay type: organism-based; conditions: in vivo
# [12] = Chemical stability of the compound in phosphate buffer saline assessed as half life at 10 uM at pH 7.4 by LC-MS/MS analysis; assay type: physicochemical; conditions: phosphate buffered saline
# Outline: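 Compound diluted from DMSO (or methanol) stock to 10 µM, 2% solvent final, n=2. Matrix was 0.1 M PBS pH 7.4, or […] HCl with 2 mg/mL NaCl adjusted to pH 1.2. Mixed on a shaker; sampled at nominal 5, 15, 30 and 60 min plus T=0. LC-MS/MS with internal standard; % remaining relative to T=0. Formation of parent also monitored.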
# [13] = Downregulation of BCL2 mRNA expression in human DU145 cells xenografted in NMRI nude mouse at 40 mg/kg, po administered 5 times per week for 4 weeks by qPCR analysis; assay type: functional, organism-based; conditions: DU-145
# Outline: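 Half of each DU145 xenograft tumour was snap frozen for mRNA. MCL1 and BCL2 measured by quantitative real-time PCR: 10 min at 95°C, then 40 cycles of 95°C 15 s and 60°C 60 s. Comparative Ct method, normalized to HMBS and SDHA.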
# Mus musculus [14] = assay: Cmax in mouse plasma assessed as galiellalactone level at 100 mg/kg, po by LC-MS/MS analysis; assay type: ADME, organism-based; design: dose 100 mg/kg, route oral; conditions: in vivo; outline: as §2
# Mus musculus [15] = assay: AUC (0 to infinity) in mouse plasma assessed as galiellalactone level at 10 mg/kg, po by LC-MS/MS analysis; assay type: ADME, organism-based; design: dose 10 mg/kg, route oral, time infinity; conditions: in vivo; outline: as §2
# Plasma = assay: Half life in dog plasma assessed as formation of galiellalactone at 5 uM by LC-MS/MS analysis; assay type: ADME, cell-free, Canis lupus familiaris
# Outline: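 Plasma of each species incubated at 37 °C with compound at 5 µM initial, 1% DMSO, n=2. Simvastatin and eucatropine run as controls. Aliquots taken at 0, 5, 15, 30 and 60 min and quenched with acetonitrile containing internal standard, then analysed by LC-MS/MS.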
# Mus musculus [16] = assay: AUC (0 to infinity) in mouse plasma at 40 mg/kg, po by LC-MS/MS analysis; assay type: ADME, organism-based; design: dose 40 mg/kg, route oral, time infinity; conditions: in vivo; outline: as §2
# Mus musculus [17] = assay: Toxicity in NMRI mouse xenografted with human DU145 cells assessed as behavioral alterations at 40 mg/kg, po administered 5 times per week for 4 weeks measured on day 26 and day 29; assay type: organism-based, DU-145; conditions: in vivo, 672 h
# Outline: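 Male NMRI-nude mice, 20 in total, were given 1.5 million DU145 cells subcutaneously in the flank. After 4 weeks they were split into two groups of 10. Each group was gavaged with 40 mg/kg or with vehicle (50 mM citrate buffer pH 4.0, 2% DMSO) daily, 5 times per week for 4 weeks. Body weight, behaviour, side effects and survival were monitored, and tumours were measured twice weekly by caliper.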
# Mus musculus [18] = assay: Apparent half life in mouse plasma assessed as galiellalactone level at 40 mg/kg, po by LC-MS/MS analysis; assay type: ADME, organism-based; conditions: in vivo; outline: as §2
# DU-145 [19] = assay: Induction of apoptosis in human DU145 cells xenografted in NMRI nude mouse assessed as increase in cleaved caspase3 level at 40 mg/kg, po administered 5 times per week for 4 weeks by immunohistochemical analysis; assay type: functional, organism-based
# Outline: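 DU145 cells (1.5 million) inoculated subcutaneously in the flank of NMRI-nude male mice. After four weeks, 10 mice per group were dosed orally by feeding needle with 40 mg/kg or vehicle (50 mM citrate buffer pH 4.0, 2% DMSO), five days a week for four weeks. Tumours were fixed in formaldehyde and stained for cleaved caspase-3. Positive cells were counted as the mean per view over five 10x views per section.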
# Hepatocyte = assay: Prodrug conversion in mouse hepatocytes assessed as formation of 3-beta-(N-Acetyl-L-cysteine)-2a-beta,3-dihydrogaliellalactone after 2 hrs by UPLC-MS analysis; assay type: ADME, cell-based
# Outline: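 Cryopreserved mouse hepatocytes incubated with an initial 10 µM test item (DMSO stock) in Celsis InVitro HI medium, pH 7.4, 37 °C. Cell viability checked by Trypan blue. Sampled at 0 and 120 min and stopped with an equal volume of acetonitrile. Analysed by UPLC/Q-TOF-MS.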
# Mus musculus [20] = assay: Toxicity in CD1 mouse assessed as change in body weight at 200 mg/kg, administered as single dose through oral gavage measured on day 1 (reference value: 33.5 +/- 4.34 g); assay type: organism-based; conditions: in vivo
# Mus musculus [21] = assay: Toxicity in CD1 mouse assessed as change in body weight at 40 mg/kg, administered as single dose through oral gavage measured on day 8 (reference value: 32.28 +/- 4.42 g); assay type: organism-based; conditions: in vivo
compound,measurement,setting,value
COC(=O)[C@H](CS[C@H]1C2C(=O)O[C@@H]3CC[C@H](C[C@@H]1C)[C@]23O)NC(C)=O (stereo partly drawn),Activity,Mus musculus [1],Non-toxic
same,Activity,Mus musculus [2],Non-toxic
same,Tmax,Mus musculus [3],0.25 h
same,inhibition,DU-145 [4],Active
same,AUCt,Mus musculus [5],676 µg/mL/min
same,t1/2(app),Mus musculus [6],3 h
same,AUC,Mus musculus [7],679 µg/mL/min
same,Activity,Mus musculus [8],33.68 g
same,Activity,Mus musculus [9],Non-toxic
same,AUCt,Mus musculus [10],213 µg/mL/min
same,Activity,Mus musculus [11],32.52 g
same,half-life at 10 µM,[12],> 2.5 h
same,Activity,[13],Active
same,Cmax,Mus musculus [14],7478 ng/mL
same,AUC,Mus musculus [15],120 µg/mL/min
same,t1/2,Plasma,< 5 min
same,AUC,Mus musculus [16],215 µg/mL/min
same,Activity,Mus musculus [17],Non-toxic
same,t1/2(app),Mus musculus [18],3 h
same,Activity,DU-145 [19],Active
same,Drug metabolism,Hepatocyte,metabolite_detected
same,Activity,Mus musculus [20],33.56 g
same,Activity,Mus musculus [21],31.12 g
